Reference: ChEMBL document CHEMBL4765236, “Insights into the Antimicrobial Activity and Cytotoxicity of Engineered α-Helical Peptide Amphiphiles” (J Med Chem, 2016)
Converted amounts (≈) assume the structure as drawn. The source made the active and inactive calls. The calls are words filed in the database; no cut-off is given here. Where a SMILES comes first, the peptide text is derived from it. Bridges are numbered along the chain shown (N, C = ends). [ ]: non-standard residue; d: D form. The star is where a group is joined. X1 = CC[C@H](C)CCCCC(=O)*; Dab = NCC[C@H](N)C(=O)O

What was measured:
Escherichia coli [1] = assay: Antibacterial activity against Escherichia coli O157:H7 CICC 21530 assessed as bacterial growth inhibition incubated for 18 to 24 hrs by microtiter broth dilution method; format: functional; conditions: time 18-24 hrs
Outline: (§1)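 Log-phase bacteria grown at 37 °C in MHB, diluted to 10^5 CFU/mL, mixed 1:1 with serial peptide dilutions (peptide diluted in 0.01% acetic acid, 0.2% BSA); 37 °C for 18-24 h. MIC read by OD492 as lowest concentration giving no growth; mean of 3-5 independent experiments.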

Escherichia coli [2] = assay: Antibacterial activity against Escherichia coli ATCC 25922 assessed as bacterial growth inhibition incubated for 18 to 24 hrs by microtiter broth dilution method; format: functional; conditions: time 18-24 hrs
Outline: (§2)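 Log-phase cells (grown overnight at 37 °C, subcultured in MHB) diluted to 10^5 CFU/mL in MHB and mixed 1:1 with serial peptide dilutions prepared in 0.01% acetic acid/0.2% BSA. Incubated 37 °C for 18-24 h. MIC is the lowest concentration giving no growth by OD492. Reported as the average of 3-5 independent experiments.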

Escherichia coli [3] = assay: Antibacterial activity against Escherichia coli ATCC 35150 assessed as bacterial growth inhibition incubated for 18 to 24 hrs by microtiter broth dilution method; format: functional; conditions: time 18-24 hrs; outline: as §2
Salmonella paratyphi [4] = assay: Antibacterial activity against Salmonella paratyphi A CICC 20501 assessed as bacterial growth inhibition incubated for 18 to 24 hrs by microtiter broth dilution method; format: functional, Salmonella enterica subsp. enterica serovar Paratyphi A; conditions: Salmonella enterica, time 18-24 hrs; outline: as §1
[5] = test system: Salmonella enterica subsp. enterica serovar Paratyphi B; assay: Antibacterial activity against Salmonella paratyphi B CICC 21495 assessed as bacterial growth inhibition incubated for 18 to 24 hrs by microtiter broth dilution method; format: functional; conditions: time 18-24 hrs; outline: as §1
Salmonella paratyphi [6] = assay: Antibacterial activity against Salmonella paratyphi C CICC 21512 assessed as bacterial growth inhibition incubated for 18 to 24 hrs by microtiter broth dilution method; format: functional; conditions: Salmonella enterica, time 18-24 hrs; outline: as §1
Shigella flexneri = assay: Antibacterial activity against Shigella flexneri CMCC 51571 assessed as bacterial growth inhibition incubated for 18 to 24 hrs by microtiter broth dilution method; format: functional; conditions: time 18-24 hrs; outline: as §2
Salmonella enterica = assay: Antibacterial activity against Salmonella choleraesuis ATCC 13312 assessed as bacterial growth inhibition incubated for 18 to 24 hrs by broth dilution method; format: functional; conditions: time 18-24 hrs; outline: as §1
Salmonella typhimurium = assay: Antibacterial activity against Salmonella typhimurium CMCC 51005 assessed as bacterial growth inhibition incubated for 18 to 24 hrs by microtiter broth dilution method; format: functional, Salmonella enterica subsp. enterica serovar Typhimurium; conditions: Salmonella enterica, time 18-24 hrs; outline: as §2
Salmonella enteritidis = assay: Antibacterial activity against Salmonella enteritidis CICC 21527 assessed as bacterial growth inhibition incubated for 18 to 24 hrs by microtiter broth dilution method; format: functional, Salmonella enterica subsp. enterica serovar Enteritidis; conditions: Salmonella enterica, time 18-24 hrs; outline: as §2
Vibrio parahaemolyticus = assay: Antibacterial activity against Vibrio parahaemolyticus CICC 21617 assessed as bacterial growth inhibition incubated for 18 to 24 hrs by broth dilution method; format: functional; conditions: time 18-24 hrs; outline: as §2
Staphylococcus aureus [7] = assay: Antibacterial activity against Staphylococcus aureus ATCC 29213 assessed as bacterial growth inhibition incubated for 18 to 24 hrs by microtiter broth dilution method; format: functional; conditions: time 18-24 hrs; outline: as §2
Staphylococcus aureus [8] = assay: Antibacterial activity against Staphylococcus aureus GIM 1.160 assessed as bacterial growth inhibition incubated for 18 to 24 hrs by microtiter broth dilution method; format: functional; conditions: time 18-24 hrs; outline: as §2
Listeria monocytogenes [9] = assay: Antibacterial activity against Listeria monocytogenes CICC 21662 assessed as bacterial growth inhibition incubated for 18 to 24 hrs by microtiter broth dilution method; format: functional; conditions: time 18-24 hrs; outline: as §2
Listeria monocytogenes [10] = assay: Antibacterial activity against Listeria monocytogenes CICC 21633 assessed as bacterial growth inhibition incubated for 18 to 24 hrs by microtiter broth dilution method; format: functional; conditions: time 18-24 hrs; outline: as §2
Bacillus cereus = assay: Antibacterial activity against Bacillus cereus CMCC 63301 assessed as bacterial growth inhibition incubated for 18 to 24 hrs by microtiter broth dilution method; format: functional; conditions: time 18-24 hrs; outline: as §2
Micrococcus luteus = assay: Antibacterial activity against Micrococcus luteus CMCC 28001 assessed as bacterial growth inhibition incubated for 18 to 24 hrs by microtiter broth dilution method; format: functional; conditions: time 18-24 hrs; outline: as §2
Bacillus pumilus = assay: Antibacterial activity against Bacillus pumilus CMCC 63202 assessed as bacterial growth inhibition incubated for 18 to 24 hrs by microtiter broth dilution method; format: functional; conditions: time 18-24 hrs; outline: as §2
Pseudomonas fluorescens = assay: Antibacterial activity against Pseudomonas fluorescens CICC 21620 assessed as bacterial growth inhibition incubated for 18 to 24 hrs by microtiter broth dilution method; format: functional; conditions: time 18-24 hrs; outline: as §2
Staphylococcus aureus [11] = assay: Antibacterial activity against methicillin resistant Staphylococcus aureus ATCC 43300 assessed as bacterial growth inhibition incubated for 18 to 24 hrs by microtiter broth dilution method; format: functional; conditions: time 18-24 hrs; outline: as §1
Candida albicans = assay: Antifungal activity against Candida albicans ATCC 10231 assessed as fungal growth inhibition incubated for 18 to 24 hrs by microtiter broth dilution method; format: functional; conditions: time 18-24 hrs; outline: as §2
Erythrocyte = assay: Hemolytic activity against human red blood cells assessed as concentration required to cause 10% hemoglobin release measured after 1 hr by microplate reader analysis; format: ADME, cell-based
Outline: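 Fresh heparinized human RBCs washed three times in 10 mM PBS pH 7.4 and resuspended to about 1% (v/v) (5.4 × 10^8 cells/mL). Mixed 1:1 with peptide in PBS for 1 h at 37 °C, then centrifuged. Supernatant hemoglobin read at A540. PBS set as 0% and 0.1% Triton X-100 as 100% hemolysis. MHC is the concentration causing 10% hemolysis.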

[12] = Therapeutic index, ratio of MHC10 for human RBC to geometric mean of peptide MIC for Escherichia coli O157:H7 CICC 21530; format: toxicity; conditions: human red blood cells (RBC), pooled result: one value given for 11 cell lines, strains, targets or settings, read-out: TI
Outline: (§3)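 Therapeutic index = MHC (peptide concentration giving 10% hemolysis of human RBCs, 1 h, 37 °C, A540) divided by geometric mean of MICs from broth microdilution (10^5 CFU/mL in MHB, 37 °C, 18-24 h, OD492).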

[13] = Therapeutic index, ratio of MHC10 for human RBC to geometric mean of peptide MIC for Staphylococcus aureus ATCC 29213; format: toxicity; conditions: human red blood cells (RBC), pooled result: one value given for 9 cell lines, strains, targets or settings, read-out: TI; outline: as §3
[14] = Hemolytic activity against human red blood cells assessed as hemoglobin release at 64 uM measured after 1 hr by microplate reader analysis relative to control; format: ADME, cell-based, Erythrocyte; conditions: read-out: Activity
Outline: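 Fresh heparinized human RBCs washed in 10 mM PBS pH 7.4, ~1% (v/v) suspension mixed 1:1 with peptide in PBS, 1 h at 37 °C; after centrifugation, supernatant absorbance at 540 nm. Percent hemolysis relative to PBS (0%) and 0.1% Triton X-100 (100%).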

RAW264.7 = assay: Cytotoxicity against mouse RAW264.7 cells assessed as increase in cell viability at 64 uM incubated for 24 hrs by MTT assay relative to control; format: cell-based; conditions: raw264.7, 24 h
Outline: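 RAW264.7 macrophages were grown in DMEM with 10% FBS, 2 mM glutamine and penicillin/streptomycin at 37 °C in 5% CO2. Cells seeded at 1.0-2.0 × 10^4 per well and treated with peptide (final 0.25-64 µM) for 24 h at 37 °C. MTT at 0.5 mg/mL added for 4 h, formazan dissolved in DMSO, read at 570 nm.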

Cell membrane [15] = assay: Induction of inner membrane permeabilization in Escherichia coli O157:H7 CICC 21530 assessed as cytoplasmic beta-galactosidase release at 1 times MIC using ONPG as substrate by […]; format: subcellular
Cell membrane [16] = assay: Induction of cell membrane depolarization in Escherichia coli O157:H7 CICC 21530 assessed as increase in fluorescence intensity at 0.5 to 2 times MIC preincubated for 90 mins followed by KCl addition and measured after 15 to 30 mins by DiSC3-5 staining based fluorescence spectroscopic technique; format: subcellular; conditions: time 105-120 min

CC[C@H](C)CCCCC(=O)N[C@@H](CCN)C(=O)N[C@H](C(=O)N[C@@H](CCN)C(=O)N[C@H]1CCNC(=O)[C@H]([C@@H](C)O)NC(=O)[C@H](CCN)NC(=O)[C@H](CCN)NC(=O)[C@H](CC(C)C)NC(=O)[C@@H](Cc2ccccc2)NC(=O)[C@H](CCN)NC1=O)[C@@H](C)O (X1-[Dab]T[Dab][Dab][Dab][dF]L[Dab][Dab]T; lactam 4-C)
MIC (Escherichia coli [1]): 3.07 µM (≈ 3.69 µg/mL)
MIC (Escherichia coli [2]): 0.38 µM (≈ 0.457 µg/mL)
MIC (Escherichia coli [3]): 1.54 µM (≈ 1.85 µg/mL)
MIC (Salmonella paratyphi [4]): 0.77 µM (≈ 0.927 µg/mL)
MIC [5]: 1.54 µM (≈ 1.85 µg/mL)
MIC (Salmonella paratyphi [6]): 3.07 µM (≈ 3.69 µg/mL)
MIC (Shigella flexneri): 0.77 µM (≈ 0.927 µg/mL)
MIC (Salmonella enterica): 1.54 µM (≈ 1.85 µg/mL)
MIC (Salmonella typhimurium): 0.77 µM (≈ 0.927 µg/mL)
MIC (Salmonella enteritidis): 1.54 µM (≈ 1.85 µg/mL)
MIC (Vibrio parahaemolyticus): 0.77 µM (≈ 0.927 µg/mL)
MIC (Staphylococcus aureus [7]): 49.2 µM (≈ 59.2 µg/mL)
MIC (Staphylococcus aureus [8]): 49.2 µM (≈ 59.2 µg/mL)
MIC (Listeria monocytogenes [9]): 24.6 µM (≈ 29.6 µg/mL)
MIC (Listeria monocytogenes [10]): 12.3 µM (≈ 14.8 µg/mL)
MIC (Bacillus cereus): 49.2 µM (≈ 59.2 µg/mL)
MIC (Micrococcus luteus): > 98.3 µM
MIC (Bacillus pumilus): 49.2 µM (≈ 59.2 µg/mL)
MIC (Pseudomonas fluorescens): 49.2 µM (≈ 59.2 µg/mL)
MIC (Staphylococcus aureus [11]): > 98.3 µM
MIC (Candida albicans): 49.2 µM (≈ 59.2 µg/mL)
MHC10 (Erythrocyte): > 98.34 µM
selectivity ratio [12]: 165

CC[C@H](C)[C@H](NC(=O)CN)C(=O)NCC(=O)N[C@@H](C)C(=O)N[C@H](C(=O)N[C@@H](CC(C)C)C(=O)N[C@@H](CCCCN)C(=O)N[C@H](C(=O)N[C@@H](CC(C)C)C(=O)N[C@H](C(=O)N[C@H](C(=O)NCC(=O)N[C@@H](CC(C)C)C(=O)N1CCC[C@H]1C(=O)N[C@@H](C)C(=O)N[C@@H](CC(C)C)C(=O)N[C@H](C(=O)N[C@@H](CO)C(=O)N[C@@H](Cc1c[nH]c2ccccc12)C(=O)N[C@H](C(=O)N[C@@H](CCCCN)C(=O)N[C@@H](CCCNC(=N)N)C(=O)N[C@@H](CCCCN)C(=O)N[C@@H](CCCNC(=N)N)C(=O)N[C@@H](CCC(N)=O)C(=O)N[C@@H](CCC(N)=O)C(N)=O)[C@@H](C)CC)[C@@H](C)CC)[C@@H](C)O)[C@@H](C)O)C(C)C)C(C)C [MELITTIN]
MIC (Salmonella paratyphi [4]): 0.7 µM (≈ 1.99 µg/mL)
MIC [5]: 0.35 µM (≈ 0.996 µg/mL)
MIC (Salmonella paratyphi [6]): 0.7 µM (≈ 1.99 µg/mL)
MIC (Shigella flexneri): 0.7 µM (≈ 1.99 µg/mL)
MIC (Salmonella enterica): 0.7 µM (≈ 1.99 µg/mL)
MIC (Salmonella enteritidis): 1.41 µM (≈ 4.01 µg/mL)
MIC (Vibrio parahaemolyticus): 1.41 µM (≈ 4.01 µg/mL)
MIC (Bacillus cereus): 1.41 µM (≈ 4.01 µg/mL)
MIC (Micrococcus luteus): 0.7 µM (≈ 1.99 µg/mL)
MIC (Bacillus pumilus): 0.35 µM (≈ 0.996 µg/mL)
MIC (Pseudomonas fluorescens): 1.41 µM (≈ 4.01 µg/mL)
MIC (Candida albicans): 2.81 µM (≈ 8 µg/mL)
MHC10 (Erythrocyte): 0.35 µM
selectivity ratio [12]: 0.44
selectivity ratio [13]: 0.43
hemolysis at 1 h, 64 µM [14]: 63.7%
Activity (RAW264.7): 1.85%
Activity (Cell membrane [15]): Active
Activity (Cell membrane [16]): Active
